Drawing on ChEMBL document CHEMBL1157080 (Eur J Med Chem, 2010), this text covers IC50, Inhibition and inhibition of growth for 31 compounds.

Experiment [1] has as its system HT-29. Nature of the experiment: Growth inhibition of human HT-29 cells after 72 hrs by cell titer glo assay. The experiment is classed as functional, cell-based. Particulars: HT-29, 72 h. Background: Cellular ATP, detected with luciferase, serves as a proxy for viable cell number.
Experiment [2] concerns the target T1, cGMP-specific 3',5'-cyclic phosphodiesterase (Homo sapiens, UniProt O76074). As to the kind of experiment: Inhibition of human recombinant PDE5 at 100 uM after 1.5 hrs by fluorescent polarization assay. Summed up: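 Single 100 μM screening dose, run in triplicate. Purified PDE5 with 50 nM TAMRA-cGMP, 1.5 h at 30 °C, then IMAP binding reagent for 30 min at 30 °C. Percent inhibition from fluorescence polarization.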

Experiment [3] has as its target T1, cGMP-specific 3',5'-cyclic phosphodiesterase. As to the kind of experiment: Inhibition of human recombinant PDE5 after 1.5 hrs by fluorescent polarization assay. Summed up: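 Purified PDE5 (5 μ/mL) treated with compound or vehicle plus 50 nM TAMRA-cGMP, incubated 1.5 h at 30 °C. IMAP binding reagent was then added for 30 min at 30 °C and fluorescence polarization read.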

Experiment [4] relates to HT-29. As to the kind of experiment: Growth inhibition of human HT-29 cells at 100 uM after 72 hrs by cell titer glo assay. Particulars: HT-29, 72 h, read-out: GI. The experiment is classed as functional. The method, boiled down:
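HT-29 cells in RPMI 1640/5% FBS, >95% viable at harvest, seeded 5000 cells/well and incubated 18–24 h before dosing at a single 100 μM screening dose (final DMSO 0.1%). Percent growth inhibition from CellTiter-Glo luminescence 72 h after treatment, triplicate wells.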

Turning to `COC(=O)[C@H]1Cc2c([nH]c3ccccc23)[C@@H](c2ccccc2Br)N1C(=O)CCl`, the IC50 in experiment [1] was 1.6 µM; in experiment [3] it was 29000 nM. Further, the Inhibition in experiment [2] was 86%.
`O=C1[C@@H]2Cc3c([nH]c4ccccc34)[C@H](c3ccccc3Br)N2C(=O)CN1Cc1ccccc1` showed an IC50 in experiment [1] above 100 µM. The Inhibition in experiment [2] stood at 48.7%.
In the same order, the values of `O=C1[C@H]2Cc3c([nH]c4ccccc34)[C@H](c3ccccc3Br)N2C(=O)CN1Cc1ccccc1` are above 100 µM and 69.4%.
Consider `CN1CC(=O)N2[C@@H](c3ccccc3Br)c3[nH]c4ccccc4c3C[C@@H]2C1=O`, for which the inhibition of growth at 100 µM in experiment [4] is 61.7%. Further, the Inhibition in experiment [2] turned out to be 75.5%. The IC50 in experiment [3] is 88000 nM.
Regarding `CCN1C(=O)[C@@H]2Cc3c([nH]c4ccccc34)[C@@H](c3ccccc3Br)N2C1=S`, the figures for the IC50 in experiment [1] and in experiment [3] were 22.5 µM and 6100 nM, respectively. In addition, the Inhibition in experiment [2] stood at 93.5%.
In the case of `CN1CC(=O)N2[C@H](c3ccccc3Br)c3[nH]c4ccccc4c3C[C@H]2C1=O`, the IC50 in experiment [1] was 25.5 µM; in experiment [3], 60 nM. The Inhibition in experiment [2] was found to be 97.6%.
In the case of `CCN1C(=O)[C@H]2Cc3c([nH]c4ccccc34)[C@@H](c3ccccc3Br)N2C1=O`, the IC50 in experiment [1] was determined as 21 µM; in experiment [3], 290 nM. For the same compound, the inhibition of growth at 100 µM in experiment [4] was 79.5%. Further, the Inhibition in experiment [2] worked out at 98.7%.
For `COC(=O)[C@H]1Cc2c([nH]c3ccccc23)[C@@H](c2ccccc2Br)N1`, the figures for the IC50 in experiment [1] and in experiment [3] were 48 µM and 5600 nM, respectively. The inhibition of growth at 100 µM in experiment [4] was determined as 89%. The Inhibition in experiment [2] came out at 85.5%.
`CCCCN1CC(=O)N2[C@@H](c3ccccc3Br)c3[nH]c4ccccc4c3C[C@H]2C1=O` registered an IC50 in experiment [1] above 100 µM. Moreover, the Inhibition in experiment [2] worked out at 69.1%.
Turning to `CCN1C(=O)[C@H]2Cc3c([nH]c4ccccc34)[C@H](c3ccccc3Br)N2C1=O`, the inhibition of growth at 100 µM in experiment [4] was 65.1%. Also, in experiment [2], the Inhibition is 93%. Also, in experiment [3], the IC50 came to 4000 nM.
`CCN1C(=O)[C@@H]2Cc3c([nH]c4ccccc34)[C@H](c3ccccc3Br)N2C1=O`: the IC50 in experiment [1] turned out to be 24 µM; in experiment [3], 640 nM. Further, the inhibition of growth at 100 µM in experiment [4] came to 77.9%. Also, in experiment [2], the Inhibition amounted to 89.5%.
For the compound `CCCCN1CC(=O)N2[C@@H](c3ccccc3Br)c3[nH]c4ccccc4c3C[C@@H]2C1=O`, the inhibition of growth at 100 µM in experiment [4] worked out at 50.2%. Moreover, the Inhibition in experiment [2] was 66.7%.
Consider `CCN1C(=O)[C@@H]2Cc3c([nH]c4ccccc34)[C@@H](c3ccccc3Br)N2C1=O`, for which the IC50 in experiment [1] is 20 µM; in experiment [3], 38 nM. For the same compound, the inhibition of growth at 100 µM in experiment [4] was 69.8%. The Inhibition in experiment [2] turned out to be 99.5%.
In the case of `O=C1[C@@H]2Cc3c([nH]c4ccccc34)[C@@H](c3ccccc3Br)N2C(=O)CN1Cc1ccccc1`, the values for the IC50 in experiment [1] and in experiment [3] were above 100 µM and 40 nM, respectively. Further, the Inhibition in experiment [2] is 100%.
In experiment [1], `COC(=O)[C@H]1Cc2c([nH]c3ccccc23)[C@H](c2ccccc2Br)N1` had an IC50 of 78 µM. Also, the inhibition of growth at 100 µM in experiment [4] was determined as 85%. The Inhibition in experiment [2] stood at 21.5%.
Consider `CN1CC(=O)N2[C@H](c3ccccc3Br)c3[nH]c4ccccc4c3C[C@@H]2C1=O`, for which the inhibition of growth at 100 µM in experiment [4] amounted to 50.4%. For the same compound, in experiment [2], the Inhibition is 96%. Moreover, the half-maximal inhibitory concentration (IC50) in experiment [3] came out at 100 nM.
In experiment [1], `COC(=O)[C@@H]1Cc2c([nH]c3ccccc23)[C@H](c2ccccc2Br)N1` showed an IC50 of 26 µM. The inhibition of growth at 100 µM in experiment [4] came out at 92.8%. Moreover, the Inhibition in experiment [2] is 46%.
Turning to `O=C1[C@H]2Cc3c([nH]c4ccccc34)[C@@H](c3ccccc3Br)N2C(=O)CN1Cc1ccccc1`, the inhibition of growth at 100 µM in experiment [4] came out at 34.2%. The Inhibition in experiment [2] is 91.9%. Moreover, the IC50 in experiment [3] was 3400 nM.
Regarding `CCN1C(=O)[C@H]2Cc3c([nH]c4ccccc34)[C@H](c3ccccc3Br)N2C1=S`, the IC50 in experiment [1] is above 100 µM; in experiment [3], 74000 nM. In addition, in experiment [2], the Inhibition is 82.8%.
For the compound `CCN1CC(=O)N2[C@@H](c3ccccc3Br)c3[nH]c4ccccc4c3C[C@H]2C1=O`, the Inhibition in experiment [2] is 90.3%.
`CCN1CC(=O)N2[C@@H](c3ccccc3Br)c3[nH]c4ccccc4c3C[C@@H]2C1=O`: in experiment [4], the inhibition of growth at 100 µM came out at 65.6%. In experiment [2], the Inhibition was determined as 91.7%.
Turning to `COC(=O)[C@H]1Cc2c([nH]c3ccccc23)[C@H](c2ccccc2Br)N1C(=O)CCl`, the IC50 in experiment [1] is above 100 µM. Further, the Inhibition in experiment [2] was 47.9%.
Take `COC(=O)[C@@H]1Cc2c([nH]c3ccccc23)[C@@H](c2ccccc2Br)N1`: the inhibition of growth at 100 µM in experiment [4] was 57.5%. Besides, the Inhibition in experiment [2] came out at 91.1%. For the same compound, the IC50 in experiment [3] was 3100 nM.
Take `CCN1CC(=O)N2[C@H](c3ccccc3Br)c3[nH]c4ccccc4c3C[C@H]2C1=O`: the inhibition of growth at 100 µM in experiment [4] came to 47.2%. Moreover, the Inhibition in experiment [2] is 89.2%.
`COC(=O)[C@@H]1Cc2c([nH]c3ccccc23)[C@@H](c2ccccc2Br)N1C(=O)CCl`: the Inhibition in experiment [2] came out at 47.9%.
In the case of `CN1CC(=O)N2[C@@H](c3ccccc3Br)c3[nH]c4ccccc4c3C[C@H]2C1=O`, the IC50 in experiment [1] was determined as 27 µM; in experiment [3], 2800 nM. The inhibition of growth at 100 µM in experiment [4] is 76.1%. Also, the Inhibition in experiment [2] came to 92.7%.
For the compound `CN1CC(=O)N2[C@H](c3ccc4c(c3)OCO4)c3[nH]c4ccccc4c3C[C@@H]2C1=O`, the IC50 in experiment [1] is above 100 µM. For the same compound, the Inhibition in experiment [2] came to 100%.
In the case of `CCCCN1CC(=O)N2[C@H](c3ccccc3Br)c3[nH]c4ccccc4c3C[C@H]2C1=O`, the values for the IC50 in experiment [1] and in experiment [3] were above 100 µM and 50 nM, respectively. Moreover, the Inhibition in experiment [2] amounted to 93.8%.
On to `CCN1CC(=O)N2[C@H](c3ccccc3Br)c3[nH]c4ccccc4c3C[C@@H]2C1=O`, for which the IC50 in experiment [1] is above 100 µM. For the same compound, the Inhibition in experiment [2] came to 97%.
Turning to `CCCCN1CC(=O)N2[C@H](c3ccccc3Br)c3[nH]c4ccccc4c3C[C@@H]2C1=O`, in experiment [4], the inhibition of growth at 100 µM is 55.7%. Further, the Inhibition in experiment [2] stood at 99.7%. For the same compound, in experiment [3], the IC50 was 260 nM.
`COC(=O)[C@@H]1Cc2c([nH]c3ccccc23)[C@H](c2ccccc2Br)N1C(=O)CCl` returned an IC50 in experiment [1] of 4.1 µM. Moreover, in experiment [2], the Inhibition came to 35.8%.

In general, IC50 refers to the concentration at which inhibition is half-maximal. A word on the Inhibition: it is the drop in the measured response relative to a control, in per cent.
